Assay [1] can be described thus: HUVEC growth inhibition – cell-based, human, primary screen (AID 575;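 active = viability at or below 30% in both replicate assays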;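 also: 100% = median of untreated cell wells with 0.1% DMSO on each plate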). The following applies: HUVEC proliferation, CellTiter-Glo luminescence, 72 h; at 10 µM; stronger effect = lower value. The essentials:
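material = primary HUVEC, no more than 12 passages | input = 1250 cells per well | controls = vehicle and MePR control wells | measured by = CTG luminescence | times = 72 h compound incubation | format = collagen-coated 384-well format | read-out = % viability vs DMSO wells | doses = single 10 µM dose, 0.1% DMSO, from 5x medium stock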

Assay [2] can be described thus: H69AR cell proliferation blockers – human, duplicate replicates, primary screen (AID 580).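 Also: 100% = mean luminescence of untreated wells and 0% = no signal.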 The note with it: H69AR lung tumor cells viability, ATP luminescence, 72 h; at 10 µM; stronger effect = lower value.
Assay [3] is described as follows: MRP1 drug-resistance reversers in H69AR cells – cell-based, doxorubicin co-treatment, pilot screen (AID 601;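 active = viability loss from added drug above about 55%, and viability with drug at most 40%, in both replicates, limit read from the data, passing the limit was not always enough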). The following applies: CellTiter-Glo, 72 h, at 10 µM; for differential viability (reversal): stronger effect = higher value. In general terms: In ATP-based viability assays light output follows the ATP content of the culture.
Assay [4] in a line: yeast transport mutant growth inhibition pilot in 384-well plates, post-Golgi transport modulator project (AID 636; in the data active = inhibition above about 31%). The following applies: absorbance 615 nm, about 18 h, stronger effect = higher value.
Assay [5] in a line: growth suppression of yeast trafficking mutant, preliminary HTS, modulators of trafficking downstream of Golgi apparatus project, 1536-format plate, OD 615 nm (AID 637; in the data active = inhibition above about 30%). The note with it: yeast transport mutant growth, absorbance 615 nm, 18 h; stronger effect = higher value.
Setting [6] is: H69AR cells + 2 uM doxorubicin, measured here: viability with 2 uM doxorubicin, stronger effect = lower value.
Where [7] appears, read: H69AR cells, compound alone cytotoxicity.

SMILES strings stand for the structures. The source made the active and inactive calls.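 The calls were made as follows, unless noted: active = viability at or under a set limit in both replicates, limit being median viability minus 3 SD (cut at about 48% in these data, passing the limit was not always enough); inconclusive = at or under the limit in just one replicate; inactive = at or above the limit in both replicates.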

The record followed here is PubChem BioAssay.

As usually defined, the viability is a read-out of living cells in per cent, often relative to untreated cells. As a reminder, the inhibition is the change of the read-out against control, counted positive when it falls.

With `O=C(Nc1nccs1)c1cccc(NC(=O)C2CC2)c1`, the viability is 103% (inactive) in assay [1], 87.5% (inactive) in assay [2], 79.1% in assay [3] (setting [6]) and 87.5% in assay [3] (setting [7]). Moreover, in assay [3] (H69AR cells + 2 uM doxorubicin), the differential viability (reversal) is 8.43% (inactive). The inhibition in assay [4] was -6.13% (inactive); in assay [5], -0.48% (inactive).
For the compound `CCCSC1=C(C#N)C(c2ccccc2OCC)CC(=O)N1` (stereo not drawn), the viability is 79% (inactive) in assay [1], 90.1% (inactive) in assay [2], 93.3% in assay [3] (setting [6]) and 90.1% in assay [3] (setting [7]). Moreover, in assay [3] (H69AR cells + 2 uM doxorubicin), the differential viability (reversal) was -3.18% (inactive). For the same compound, the inhibition is -2.5% (inactive) in assay [4] and 3.33% (inactive) in assay [5].
As for `COc1ccc2c(c1)C(=O)N(c1ccccc1OC)C(=O)C2`, the viability in assay [1] was 74.9% (inactive); in assay [2] it was 92.8% (inactive); in assay [3] (setting [6]), 101%; in assay [3] (setting [7]) it was 92.8%. The differential viability (reversal) in assay [3] (H69AR cells + 2 uM doxorubicin) is -8.61% (inactive). Further, the inhibition in assay [4] was -3.87% (inactive); in assay [5] it was 0.32% (inactive).
Turning to `Cc1cc(C)n(Cc2nc3ccccc3n2C)n1`, the viability in assay [1] is 92.9% (inactive); in assay [2] it was 99% (inactive); in assay [3] (setting [6]), 90.9%; in assay [3] (setting [7]) it was 99%. The differential viability (reversal) in assay [3] (H69AR cells + 2 uM doxorubicin) was 8.18% (inactive). For the same compound, the inhibition in assay [4] was 0.52% (inactive); in assay [5] it was 4.92% (inactive).
As to `CCOc1ccccc1C(=O)NCc1ccc2c(c1)OCO2`, the viability in assay [1] was 88.2% (inactive); in assay [2], 67.4% (inactive); in assay [3] (setting [6]), 88.1%; in assay [3] (setting [7]), 67.4%. Moreover, in assay [3] (H69AR cells + 2 uM doxorubicin), the differential viability (reversal) is -20.6% (inactive). In addition, the inhibition in assay [4] was -7.73% (inactive); in assay [5] it was 3.02% (inactive).
As to `O=C(Nc1ccccc1C(=O)N1CCOCC1)c1ccncc1`, the viability is 96.4% (inactive) in assay [1], 101% (inactive) in assay [2], 93.6% in assay [3] (setting [6]) and 101% in assay [3] (setting [7]). In addition, the differential viability (reversal) in assay [3] (H69AR cells + 2 uM doxorubicin) is 7.54% (inactive). The values for the inhibition in assay [4] and in assay [5] were -1.43% (inactive) and -2.22% (inactive), respectively.
Turning to `O=C(CSCc1ccccn1)Nc1ccccc1`, the viability in assay [1] was 102% (inactive); in assay [2], 94.4% (inactive); in assay [3] (setting [6]), 86.4%; in assay [3] (setting [7]), 94.4%. Also, the differential viability (reversal) in assay [3] (H69AR cells + 2 uM doxorubicin) was 7.96% (inactive). Also, the inhibition in assay [4] is -5.07% (inactive); in assay [5] it was -6.19% (inactive).
For the compound `O=C(CN1c2cccc3cccc(c23)S1(=O)=O)N1CCOCC1`, the viability in assay [1] is 105% (inactive); in assay [2], 92.5% (inactive); in assay [3] (setting [6]) it was 93.4%; in assay [3] (setting [7]), 92.5%. Besides, the differential viability (reversal) in assay [3] (H69AR cells + 2 uM doxorubicin) was -0.865% (inactive). In addition, the inhibition was -3.2% (inactive) in assay [4] and 0.16% (inactive) in assay [5].
In the case of `O=C(Nc1ccc(Cc2ccncc2)cc1)C1CC1`, the viability in assay [1] is 88.2% (inactive); in assay [2] it was 99.5% (inactive); in assay [3] (setting [6]), 82.1%; in assay [3] (setting [7]), 99.5%. For the same compound, in assay [3] (H69AR cells + 2 uM doxorubicin), the differential viability (reversal) is 17.4% (inactive). For the same compound, the inhibition in assay [4] is -2.21% (inactive); in assay [5], 1.75% (inactive).
Consider `Cc1nc(C)c(C(=O)C2=C(O)C(=O)N(CCCn3ccnc3)C2c2ccccc2)s1` (stereo not drawn), for which the viability is 94.5% (inactive) in assay [1], 95% (inactive) in assay [2], 94.1% in assay [3] (setting [6]) and 95% in assay [3] (setting [7]). Besides, the differential viability (reversal) in assay [3] (H69AR cells + 2 uM doxorubicin) was 0.995% (inactive). The inhibition was -0.13% (inactive) in assay [4] and -2.54% (inactive) in assay [5].
As for `Cc1cc(C)n(-c2ccc3cccc(NS(C)(=O)=O)c3n2)n1`, the viability in assay [1] was 14.3% (active); in assay [2] it was 27.6% (active); in assay [3] (setting [6]) it was 50.4%; in assay [3] (setting [7]) it was 27.6%. In assay [3] (H69AR cells + 2 uM doxorubicin), the differential viability (reversal) was -22.8% (inactive). Besides, the inhibition in assay [4] was -6% (inactive); in assay [5], 7.46% (inactive).
Turning to `COc1ccc2oc(C)c(C(=O)Cn3ccnc3)c2c1`, the viability in assay [1] is 92.8% (inactive); in assay [2], 87.8% (inactive); in assay [3] (setting [6]), 90.1%; in assay [3] (setting [7]), 87.8%. The differential viability (reversal) in assay [3] (H69AR cells + 2 uM doxorubicin) was -2.3% (inactive). For the same compound, the inhibition was 1.69% (inactive) in assay [4] and 24.8% (inactive) in assay [5].
Take `O=C(CSc1nc2ccccc2o1)N1CCN(c2ccc(Cl)cc2)CC1`: the viability in assay [1] is 92.6% (inactive); in assay [2], 87.4% (inactive); in assay [3] (setting [6]) it was 85.9%; in assay [3] (setting [7]), 87.4%. In assay [3] (H69AR cells + 2 uM doxorubicin), the differential viability (reversal) was 1.47% (inactive). Also, the inhibition in assay [4] is -1.56% (inactive); in assay [5], 6.35% (inactive).
For the compound `CCCCCC1NC(=O)NC1CCCCCC(=O)O` (stereo not drawn), the viability was 98.5% (inactive) in assay [1], 104% (inactive) in assay [2], 89.2% in assay [3] (setting [6]) and 104% in assay [3] (setting [7]). For the same compound, the differential viability (reversal) in assay [3] (H69AR cells + 2 uM doxorubicin) was 14.3% (inactive). For the same compound, the inhibition in assay [4] was -0.91% (inactive); in assay [5] it was -2.22% (inactive).
Consider `CC(C)C1N=C2c3ccccc3N=C(SCC(=O)NCCc3ccc(S(N)(=O)=O)cc3)N2C1=O` (stereo not drawn), for which the viability was 82.8% (inactive) in assay [1], 86.7% (inactive) in assay [2], 82.3% in assay [3] (setting [6]) and 86.7% in assay [3] (setting [7]). The differential viability (reversal) in assay [3] (H69AR cells + 2 uM doxorubicin) is 4.46% (inactive). Moreover, the figures for the inhibition in assay [4] and in assay [5] were -2.47% (inactive) and 4.13% (inactive), respectively.
Consider `Cc1ccc(-c2nn3c(C)nnc3s2)cc1N`, for which the viability in assay [1] is 83.5% (inactive); in assay [2], 94.7% (inactive); in assay [3] (setting [6]) it was 78.2%; in assay [3] (setting [7]), 94.7%. Further, in assay [3] (H69AR cells + 2 uM doxorubicin), the differential viability (reversal) is 16.5% (inactive). For the same compound, the inhibition in assay [4] is -7.47% (inactive); in assay [5], 3.33% (inactive).
Take `COc1ccccc1-c1c(C)nn2c(C)c(C(C)=O)cnc12`: the viability in assay [1] is 111% (inactive); in assay [2], 94.3% (inactive); in assay [3] (setting [6]), 84%; in assay [3] (setting [7]), 94.3%. Also, the differential viability (reversal) in assay [3] (H69AR cells + 2 uM doxorubicin) was 10.3% (inactive). Besides, the inhibition is -6.1% (inactive) in assay [4] and 1.27% (inactive) in assay [5].
Regarding `CN(CC(=O)O)S(=O)(=O)c1cc(Cl)ccc1Cl`, the viability is 112% (inactive) in assay [1], 96.8% (inactive) in assay [2], 84.6% in assay [3] (setting [6]) and 96.8% in assay [3] (setting [7]). The differential viability (reversal) in assay [3] (H69AR cells + 2 uM doxorubicin) is 12.2% (inactive). Besides, the inhibition is -2.53% (inactive) in assay [4] and -5.24% (inactive) in assay [5].
`CCn1c(C)nc2cc(C(=O)OC(C(F)(F)C(F)F)C(F)(F)C(F)F)ccc21`: the viability in assay [1] is 58.4% (inactive); in assay [2], 79.2% (inactive); in assay [3] (setting [6]), 79.1%; in assay [3] (setting [7]) it was 79.2%. The differential viability (reversal) in assay [3] (H69AR cells + 2 uM doxorubicin) is 0.115% (inactive). Besides, the inhibition in assay [4] was -2.47% (inactive); in assay [5] it was 3.97% (inactive).
